In PubChem BioAssay:
Active and inactive are the calls of the source.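 Rule for the calls, unless noted: active = GFP response above 150% of the DMSO level; inconclusive = fewer than 70 events counted for a yeast strain; inactive = the rest.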

Legend:
[1] = hit retest on RPL19A-GFP reporter strain – cell-based, S. cerevisiae, flow cytometry, cherry picks, mother/daughter gates, confirmation (AID 2270;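 active = GFP response below 50% of the DMSO control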); conditions: 3 h, at 10 µM, stronger effect = lower value, 100 = same GFP as DMSO wells
[2] = yeast TOR pathway reporter LAP4-GFP change – cell-based, cherry picks, flow cytometry, mother/daughter gates, confirmation (AID 2271;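 active = GFP response above 150% of the DMSO control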;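 note: ratio of sample to DMSO plate mean so 100% equals DMSO level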); conditions: S. cerevisiae LAP4-GFP strain, 3 h, at 10 µM, stronger effect = higher value, 100 means same as DMSO control
How it was run: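 Material: Alexa Fluor 633-labelled Saccharomyces cerevisiae GFP-fusion strain, single-plex | Amount: Yeast cells seeded at OD600 of 0.2 | Buffer or medium: SC growth medium | Schedule: 3 h exposure, 30 °C | Measured by: HT flow cytometry, GFP fluorescence channel | Evaluation: % GFP response vs DMSO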

[3] = TOR pathway reporter MEP2-GFP, retest of hits – S. cerevisiae, flow cytometry GFP, cherry picks, confirmation (AID 2272;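 active = GFP response above 150% of the DMSO control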;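 note: ratio of well signal to plate DMSO mean so 100% equals DMSO level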); conditions: S. cerevisiae MEP2-GFP strain, 3 h, at 10 µM, stronger effect = higher value
[4] = yeast AGP1-GFP fluorescence change, single-dose – cell-based, flow cytometry, S. cerevisiae, cherry picks, confirmation (AID 2273);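 note: median GFP channel fluorescence over the whole cell population gate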; conditions: S. cerevisiae AGP1-GFP strain, 3 h, at 10 µM
[5] = TOR pathway CIT2 reporter hit retest – S. cerevisiae, GFP fusion, cherry picks, mother/daughter gates, confirmation (AID 2274); conditions: S. cerevisiae CIT2-GFP strain, flow cytometry, 3 h, at 10 µM, stronger effect = higher value
[6] = measured here: daughter cell gate
[7] = measured here: mother cell gate
[8] = measured here: daughter cell gate response
[9] = measured here: mother cell gate response

SMILES | GFP response vs DMSO [1] | GFP response vs DMSO [1, 6] | GFP response vs DMSO [1, 7] | GFP response relative to DMSO [2] | GFP response relative to DMSO [2, 8] | GFP response relative to DMSO [2, 9] | GFP response vs DMSO [3] | GFP response, % of DMSO [4] | GFP response, % of DMSO [5] | GFP response, % of DMSO [5, 6] | GFP response, % of DMSO [5, 7]
Cc1nnc(OCc2nc3ccccc3n2C)c2ccccc12 | 101% (inactive) | 102% | 101% | 98.8% (inactive) | 93.6% | 100% | 99.5% (inactive) | 94.3% (inactive) | 96.4% (inactive) | 96.4% | 95.6%
COc1ccc(N=Cc2nc(-c3ccccc3)oc2OC(C)=O)cc1 | 100% (inactive) | 99.1% | 101% | 107% (inactive) | 96.5% | 111% | 95.4% (inactive) | 94% (inactive) | 90.7% (inactive) | 90.9% | 88.6%
CC(C)Oc1ccc(C(=O)/C=C2/C(=O)Nc3ccccc32)cc1 | 88.2% (inactive) | 83.8% | 80.3% | 161% (active) | 119% | 161% | 111% (inactive) | 123% (inactive) | 110% (inactive) | 93.2% | 98.7%
O=C(NCc1ccc2c(c1)OCO2)c1nc(S(=O)(=O)Cc2ccccc2F)ncc1Cl | 99.1% (inactive) | 99.3% | 97.8% | 101% (inactive) | 104% | 102% | 103% (inactive) | 100% (inactive) | 94.4% (inactive) | 94% | 96%
COc1ccc(C2=NN(S(C)(=O)=O)C(c3ccc4nccnc4c3)C2)cc1 (configuration not stated) | 101% (inactive) | 99.8% | 102% | 99.8% (inactive) | 103% | 103% | 102% (inactive) | 97.6% (inactive) | 92.6% (inactive) | 93.2% | 91.2%
O=[N+]([O-])/C=C/c1cn(Cc2ccc(F)cc2)c2ccccc12 | 103% (inactive) | 104% | 102% | 113% (inactive) | 110% | 115% | 105% (inactive) | 94.5% (inactive) | 104% (inactive) | 105% | 101%
Cc1cccc(NC(=O)CC2SC(=O)N(c3ccccc3)C2=O)c1 (configuration not stated) | 96.6% (inactive) | 99.4% | 93% | 126% (inactive) | 128% | 126% | 109% (inactive) | 93.9% (inactive) | 104% (inactive) | 106% | 97.3%
